Test results published in ChEMBL document CHEMBL5046229 (Eur J Med Chem, 2022).
The source made the active and inactive calls. The rule behind the calls is not given here.

Assays:
[1] = Drug metabolism in JAK2V6175 transgenic myelofibrosis C57BL/6 mouse bone marrow at 325 mg/kg, po assessed as metabolite formation measured after 4 hrs by LC-MS/MS analysis; format: ADME, organism-based; conditions: in vivo
Summary of the method: (§1)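 Mice received a single oral dose of 325 mg/kg (n=4 per compound). Blood, spleen and bone marrow taken about 4 h later and homogenized. Extracts centrifuged at 10,000 × g and separated by reverse-phase C18 UPLC (0.1% formic acid water/acetonitrile gradient). Parent and metabolites quantified by MRM LC-MS/MS against internal-standard calibration (0.02–160 ng/mL, r² ≥ 0.99). Synthesized metabolite standards used for confirmation. Levels given as ng/g, mean ± SEM.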

A-375 [2] = test: Inhibition of ERK phosphorylation in human A-375 cells assessed as change in phosphorylated ERK level at 10 uM for 30 minutes in presence of PDGF by western blot analysis relative to control; format: cell-based; parameters: scale not given: the % may be the effect or the level left
Summary of the method: (§2)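 A375 and D54 cells grown in DMEM with 10% FBS; SET-2 in RPMI with 20% FBS. Cells treated 30 min at 10 μM; A375 and D54 also received PDGF 50 ng/ml, which was omitted for SET-2. Cells lysed in RIPA with protease and phosphatase inhibitors, then SDS-PAGE/western blot for pAKT S473, pERK1/2 T202/Y204, total AKT and total ERK. Densitometry of phospho signal normalized to total protein, expressed as % of control. 3 independent experiments, mean ± SEM.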

SET2 [3] = test: Inhibition of ERK phosphorylation in human SET2 cells assessed as change in phosphorylated ERK level at 10 uM for 30 minutes in absence of PDGF by western blot analysis relative to control; parameters: scale not given: the % may be the effect or the level left
Spleen [4] = test: Effect of PI3K signalling pathway in JAK2V6175 transgenic myelofibrosis C57BL/6 mouse spleen assessed as reduction in AKT phosphorylation at 325 mg/kg, po administered daily for 5 days by flow cytometry analysis; format: functional, organism-based; conditions: time 5.0 day
Summary of the method: (§3)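 JAK2V617F bone-marrow-transplant MF mice were dosed 325 mg/kg orally daily for 5 days, then sacrificed. Isolated cells stained intracellularly with APC-conjugated anti-pAKT (S473) or anti-pERK1/2 (T202/Y204). Mean fluorescence intensity measured by flow cytometry. Vehicle n=6, treated n=4; mean ± s.e.m., Welch's t-test.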

SET-2 = test: Antiproliferative activity against human SET-2 cells assessed as reduction in cell viability measured after 72 hrs by CellTiter-Fluor cell viability assay; format: functional, cell-based; conditions: SET-2, 72 h
Summary of the method: (§4)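 Cells grown in DMEM or RPMI 1640 with 10% FBS (20% for SET-2), 37 °C, 5% CO₂. About 500–1,000 cells/well seeded and incubated 24 h, then exposed to final concentrations of 0.1–20 μM for 72 h. Viability read by fluorescence (CellTiter-Fluor). IC₅₀ calculated from 3 independent experiments in duplicate wells, reported as mean ± SEM.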

SET2 [5] = test: Inhibition of AKT phosphorylation in human SET2 cells assessed as change in phosphorylated Akt level at 10 uM for 30 minutes in absence of PDGF by western blot analysis relative to control; parameters: scale not given: the % may be the effect or the level left
[6] = Drug metabolism in JAK2V6175 transgenic myelofibrosis C57BL/6 mouse blood at 325 mg/kg, po assessed as metabolite formation measured after 4 hrs by LC-MS/MS analysis; format: ADME, organism-based; conditions: in vivo; summary of the method: as §1
Mus musculus [7] = test: Antitumor activity against JAK2V6175 transgenic myelofibrosis C57BL/6 mouse cancer model assessed as reduction in spleen volume at 325 mg/kg, po administered daily for 4 days by magnetic resonance imaging analysis; format: functional, organism-based; conditions: time 4.0 day
Summary of the method: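 Lethally irradiated C57BL/6 female recipients received 5 million mixed bone marrow cells (Mx1-Cre; JAK2V617F donor with WT, 1:9) and polyI:C twice 2 weeks after transplant. 325 mg/kg by oral gavage daily. Spleen volume by anatomic MRI at 7T after 4 days. Vehicle n=5, treated n=4; mean ± s.d., Welch's t-test.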

[8] = Drug concentration in JAK2V6175 transgenic myelofibrosis C57BL/6 mouse bone marrow at 325 mg/kg, po measured after 4 hrs by LC-MS/MS analysis; format: ADME, organism-based; conditions: read-out: Ct; summary of the method: as §1
D54 cell line [9] = test: Inhibition of ERK phosphorylation in human D-54 cells assessed as change in phosphorylated ERK level at 10 uM for 30 minutes in presence of PDGF by western blot analysis relative to control; format: cell-based; parameters: scale not given: the % may be the effect or the level left; summary of the method: as §2
Spleen [10] = test: Effect of MAPK signalling pathway in JAK2V6175F transgenic myelofibrosis C57BL/6 mouse spleen assessed as reduction in ERK1/2 phosphorylation at 325 mg/kg, po daily for 5 days by flow cytometry analysis; format: functional, organism-based; conditions: time 5.0 day; summary of the method: as §3
A-375 [11] = test: Antiproliferative activity against human A-375 cells assessed as reduction in cell viability measured after 72 hrs by CellTiter-Fluor cell viability assay; format: functional, cell-based; conditions: A-375, 72 h; summary of the method: as §4
A-375 [12] = test: Inhibition of AKT phosphorylation in human A-375 cells assessed as change in phosphorylated Akt level at 10 uM for 30 minutes in presence of PDGF by western blot analysis relative to control; format: cell-based; parameters: scale not given: the % may be the effect or the level left; summary of the method: as §2
Spleen [13] = test: Effect in JAK2V6175 transgenic myelofibrosis C57BL/6 mouse spleen assessed as reduction in ERK1/2 phosphorylation at 325 mg/kg, po administered daily for 5 days by flow cytometry analysis; conditions: time 5.0 day
D54 cell line [14] = test: Antiproliferative activity against human D54 cells assessed as reduction in cell viability measured after 72 hrs by CellTiter-Fluor cell viability assay; format: functional, cell-based; conditions: D54, 72 h; summary of the method: as §4
D54 cell line [15] = test: Inhibition of AKT phosphorylation in human D-54 cells assessed as change in phosphorylated Akt level at 10 uM for 30 minutes in presence of PDGF by western blot analysis relative to control; format: cell-based; parameters: scale not given: the % may be the effect or the level left; summary of the method: as §2
Spleen [16] = test: Effect of MAPK signalling pathway in JAK2V6175 transgenic myelofibrosis C57BL/6 mouse spleen assessed as reduction in […] phosphorylation at 325 mg/kg, po administered daily for 5 days by flow cytometry analysis; format: functional, organism-based; conditions: time 5.0 day; summary of the method: as §3
[17] = Drug metabolism in JAK2V6175 transgenic myelofibrosis C57BL/6 mouse spleen at 325 mg/kg, po assessed as metabolite formation measured after 4 hrs by LC-MS/MS analysis; format: ADME, organism-based; conditions: in vivo; summary of the method: as §1
Mus musculus [18] = test: Antitumor activity against JAK2V6175 transgenic myelofibrosis C57BL/6 mouse cancer model assessed as reduction in spleen weight at 325 mg/kg, po administered daily for 5 days; parameters: scale not given: the % may be the effect or the level left; conditions: time 5 day
[19] = Drug concentration in JAK2V6175 transgenic myelofibrosis C57BL/6 mouse spleen at 325 mg/kg, po measured after 4 hrs by LC-MS/MS analysis; format: ADME, organism-based; conditions: read-out: Ct; summary of the method: as §1
[20] = Drug concentration in JAK2V6175 transgenic myelofibrosis C57BL/6 mouse blood at 325 mg/kg, po measured after 4 hrs by LC-MS/MS analysis; format: ADME, organism-based; conditions: whole blood, read-out: Ct; summary of the method: as §1
[21] = biological target: Phosphatidylinositol 4,5-bisphosphate 3-kinase catalytic subunit alpha isoform (Homo sapiens, UniProt P42336); test: Inhibition of human PI3Kalpha by TR-FRET based Adapta assay
[22] = biological target: Phosphatidylinositol 4,5-bisphosphate 3-kinase catalytic subunit beta isoform (Homo sapiens, UniProt P42338); test: Inhibition of human PI3Kbeta by TR-FRET based Adapta assay
[23] = biological target: Dual specificity mitogen-activated protein kinase kinase 1 (Homo sapiens, UniProt Q02750); test: Inhibition of human MEK-1 by Lanthascreen TR-FRET assay
[24] = biological target: Phosphatidylinositol 4,5-bisphosphate 3-kinase catalytic subunit gamma isoform (Homo sapiens, UniProt P48736); test: Inhibition of human PI3Kgamma by TR-FRET based Adapta assay
[25] = biological target: T1, Phosphatidylinositol 4,5-bisphosphate 3-kinase catalytic subunit delta isoform (Homo sapiens, UniProt O00329); test: Inhibition of human PI3Kdelta by TR-FRET based Adapta assay
T1 sequence (O00329 whole entry): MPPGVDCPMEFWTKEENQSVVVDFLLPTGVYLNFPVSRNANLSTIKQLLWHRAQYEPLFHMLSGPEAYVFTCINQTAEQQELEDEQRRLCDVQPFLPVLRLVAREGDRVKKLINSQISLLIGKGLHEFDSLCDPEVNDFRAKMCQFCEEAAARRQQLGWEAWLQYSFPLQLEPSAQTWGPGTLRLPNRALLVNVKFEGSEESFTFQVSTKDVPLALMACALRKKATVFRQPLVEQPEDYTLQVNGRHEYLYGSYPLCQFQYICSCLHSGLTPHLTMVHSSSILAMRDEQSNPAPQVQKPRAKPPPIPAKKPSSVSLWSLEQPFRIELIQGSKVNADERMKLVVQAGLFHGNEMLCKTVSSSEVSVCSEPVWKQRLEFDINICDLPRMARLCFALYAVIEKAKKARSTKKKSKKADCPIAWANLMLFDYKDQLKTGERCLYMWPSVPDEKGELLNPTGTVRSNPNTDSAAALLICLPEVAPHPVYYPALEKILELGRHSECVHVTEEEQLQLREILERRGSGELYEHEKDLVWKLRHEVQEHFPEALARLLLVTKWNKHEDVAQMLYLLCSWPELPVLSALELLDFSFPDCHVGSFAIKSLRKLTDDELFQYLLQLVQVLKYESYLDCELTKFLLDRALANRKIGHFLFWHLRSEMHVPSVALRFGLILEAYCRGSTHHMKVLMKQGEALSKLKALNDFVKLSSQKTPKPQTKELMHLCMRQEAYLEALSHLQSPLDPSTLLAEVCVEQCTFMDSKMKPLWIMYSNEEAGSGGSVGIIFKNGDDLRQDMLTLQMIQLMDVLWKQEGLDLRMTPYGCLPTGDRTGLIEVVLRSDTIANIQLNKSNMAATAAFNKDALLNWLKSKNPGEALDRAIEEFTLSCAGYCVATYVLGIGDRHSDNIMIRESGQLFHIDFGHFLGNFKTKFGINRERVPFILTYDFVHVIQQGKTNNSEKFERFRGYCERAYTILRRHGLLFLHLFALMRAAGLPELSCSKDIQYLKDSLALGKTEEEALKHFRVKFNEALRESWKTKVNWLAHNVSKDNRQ

Chain of Dual specificity mitogen-activated protein kinase kinase 1 (Q02750 whole entry, canonical isoform): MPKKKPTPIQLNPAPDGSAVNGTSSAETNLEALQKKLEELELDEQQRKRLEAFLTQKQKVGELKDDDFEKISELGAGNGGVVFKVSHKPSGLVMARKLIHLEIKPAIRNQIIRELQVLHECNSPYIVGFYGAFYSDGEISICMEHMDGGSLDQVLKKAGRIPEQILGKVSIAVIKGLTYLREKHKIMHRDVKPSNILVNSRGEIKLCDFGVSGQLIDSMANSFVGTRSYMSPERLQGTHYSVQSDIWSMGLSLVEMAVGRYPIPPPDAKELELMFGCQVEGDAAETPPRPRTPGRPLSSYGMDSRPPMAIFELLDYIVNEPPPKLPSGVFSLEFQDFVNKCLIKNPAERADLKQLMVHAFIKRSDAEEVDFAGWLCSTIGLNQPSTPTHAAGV
Chain of Phosphatidylinositol 4,5-bisphosphate 3-kinase catalytic subunit beta isoform (P42338 whole entry, canonical isoform): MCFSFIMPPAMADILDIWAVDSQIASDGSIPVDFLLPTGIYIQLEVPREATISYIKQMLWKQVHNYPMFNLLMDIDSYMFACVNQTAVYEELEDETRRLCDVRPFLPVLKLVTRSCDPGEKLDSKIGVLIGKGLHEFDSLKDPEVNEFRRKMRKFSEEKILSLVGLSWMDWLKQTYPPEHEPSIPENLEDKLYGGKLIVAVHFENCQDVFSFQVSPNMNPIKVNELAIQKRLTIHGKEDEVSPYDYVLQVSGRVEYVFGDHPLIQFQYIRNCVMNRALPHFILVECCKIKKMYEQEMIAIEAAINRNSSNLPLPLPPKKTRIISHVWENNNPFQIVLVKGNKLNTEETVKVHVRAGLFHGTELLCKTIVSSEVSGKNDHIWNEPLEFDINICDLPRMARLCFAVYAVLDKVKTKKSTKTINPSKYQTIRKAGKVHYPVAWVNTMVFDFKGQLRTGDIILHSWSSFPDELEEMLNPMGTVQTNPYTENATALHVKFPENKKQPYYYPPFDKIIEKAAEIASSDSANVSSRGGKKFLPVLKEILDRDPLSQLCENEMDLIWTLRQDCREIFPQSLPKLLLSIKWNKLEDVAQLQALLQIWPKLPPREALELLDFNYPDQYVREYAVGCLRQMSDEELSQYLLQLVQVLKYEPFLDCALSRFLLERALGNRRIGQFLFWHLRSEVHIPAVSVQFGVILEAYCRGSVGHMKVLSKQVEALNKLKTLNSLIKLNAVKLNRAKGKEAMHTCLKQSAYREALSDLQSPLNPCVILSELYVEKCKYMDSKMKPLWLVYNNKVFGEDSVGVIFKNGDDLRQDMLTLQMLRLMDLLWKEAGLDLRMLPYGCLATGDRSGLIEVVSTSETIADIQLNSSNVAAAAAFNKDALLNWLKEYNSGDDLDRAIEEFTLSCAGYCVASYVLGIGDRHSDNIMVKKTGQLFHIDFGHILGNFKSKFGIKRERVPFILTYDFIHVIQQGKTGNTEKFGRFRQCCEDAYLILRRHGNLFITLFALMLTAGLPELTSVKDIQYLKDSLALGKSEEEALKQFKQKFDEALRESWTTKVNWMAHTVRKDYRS
Chain of Phosphatidylinositol 4,5-bisphosphate 3-kinase catalytic subunit alpha isoform (P42336 whole entry, canonical isoform): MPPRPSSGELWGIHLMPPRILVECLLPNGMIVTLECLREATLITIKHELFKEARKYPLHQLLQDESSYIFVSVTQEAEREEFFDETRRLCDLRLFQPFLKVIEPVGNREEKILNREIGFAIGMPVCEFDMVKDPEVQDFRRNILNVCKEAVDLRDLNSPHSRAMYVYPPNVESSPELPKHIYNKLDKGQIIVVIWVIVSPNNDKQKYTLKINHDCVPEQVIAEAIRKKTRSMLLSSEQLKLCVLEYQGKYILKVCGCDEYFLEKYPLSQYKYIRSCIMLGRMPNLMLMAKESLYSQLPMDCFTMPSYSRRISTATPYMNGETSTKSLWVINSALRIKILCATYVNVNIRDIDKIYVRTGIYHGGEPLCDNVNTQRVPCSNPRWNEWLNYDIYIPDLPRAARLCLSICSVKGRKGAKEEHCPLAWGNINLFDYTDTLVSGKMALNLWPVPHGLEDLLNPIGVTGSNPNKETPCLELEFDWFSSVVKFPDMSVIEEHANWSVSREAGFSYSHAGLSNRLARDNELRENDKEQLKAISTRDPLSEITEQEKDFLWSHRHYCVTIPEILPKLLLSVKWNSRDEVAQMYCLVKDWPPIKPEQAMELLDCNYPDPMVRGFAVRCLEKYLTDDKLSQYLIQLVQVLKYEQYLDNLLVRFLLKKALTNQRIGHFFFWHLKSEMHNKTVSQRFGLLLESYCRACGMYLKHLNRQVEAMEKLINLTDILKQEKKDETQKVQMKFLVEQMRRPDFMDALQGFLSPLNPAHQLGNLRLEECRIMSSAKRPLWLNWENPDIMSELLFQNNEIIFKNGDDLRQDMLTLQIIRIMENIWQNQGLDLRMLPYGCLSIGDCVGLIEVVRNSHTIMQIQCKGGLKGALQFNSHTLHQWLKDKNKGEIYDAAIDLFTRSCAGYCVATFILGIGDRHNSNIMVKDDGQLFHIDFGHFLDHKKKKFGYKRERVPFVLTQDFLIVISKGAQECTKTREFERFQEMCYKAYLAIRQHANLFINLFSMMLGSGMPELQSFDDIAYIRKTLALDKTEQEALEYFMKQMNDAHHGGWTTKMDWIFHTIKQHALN
Chain of Phosphatidylinositol 4,5-bisphosphate 3-kinase catalytic subunit gamma isoform (P48736 whole entry, canonical isoform): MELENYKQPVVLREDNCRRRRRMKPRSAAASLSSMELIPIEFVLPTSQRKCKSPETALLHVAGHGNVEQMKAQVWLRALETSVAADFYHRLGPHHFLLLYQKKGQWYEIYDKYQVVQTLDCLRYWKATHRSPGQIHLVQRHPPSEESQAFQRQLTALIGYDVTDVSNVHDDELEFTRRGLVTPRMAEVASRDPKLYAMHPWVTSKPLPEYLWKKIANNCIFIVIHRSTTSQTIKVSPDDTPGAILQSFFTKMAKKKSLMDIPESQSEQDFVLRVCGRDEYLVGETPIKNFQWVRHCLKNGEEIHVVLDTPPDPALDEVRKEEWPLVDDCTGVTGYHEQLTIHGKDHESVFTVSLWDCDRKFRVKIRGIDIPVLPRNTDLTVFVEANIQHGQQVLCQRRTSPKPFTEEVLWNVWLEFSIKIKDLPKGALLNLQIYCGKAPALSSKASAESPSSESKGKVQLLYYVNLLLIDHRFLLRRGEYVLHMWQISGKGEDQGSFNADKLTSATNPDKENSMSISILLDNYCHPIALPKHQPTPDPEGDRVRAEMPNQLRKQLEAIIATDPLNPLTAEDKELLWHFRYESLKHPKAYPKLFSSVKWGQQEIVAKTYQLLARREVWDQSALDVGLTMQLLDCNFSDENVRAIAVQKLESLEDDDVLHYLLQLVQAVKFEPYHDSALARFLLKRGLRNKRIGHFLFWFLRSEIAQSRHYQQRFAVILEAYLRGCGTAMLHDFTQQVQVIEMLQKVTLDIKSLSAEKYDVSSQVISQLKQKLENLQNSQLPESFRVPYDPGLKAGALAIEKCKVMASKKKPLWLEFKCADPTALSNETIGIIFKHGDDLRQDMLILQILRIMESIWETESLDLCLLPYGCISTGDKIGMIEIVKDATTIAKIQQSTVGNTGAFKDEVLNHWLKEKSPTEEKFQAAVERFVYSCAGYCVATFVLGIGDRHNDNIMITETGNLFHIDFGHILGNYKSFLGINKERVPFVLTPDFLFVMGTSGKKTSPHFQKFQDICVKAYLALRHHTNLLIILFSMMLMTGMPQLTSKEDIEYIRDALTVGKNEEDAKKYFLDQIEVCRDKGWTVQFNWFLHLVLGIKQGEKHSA

For `O=C(NOCCOCCOCCOCCN(CCO)c1nc(N2CCOCC2)nc(-n2c(C(F)F)nc3ccccc32)n1)c1ccc(F)c(F)c1Nc1ccc(I)cc1F`, the Drug metabolism [1] was “Metabolite_Detected”, the Activity (A-375 [2]) was 96% and the Activity (SET2 [3]) was 90%. For the same molecule, the inhibition (Spleen [4]) was “Active”, the IC50 (SET-2) was 7 µM and the Activity (SET2 [5]) was 54.8%. The Drug metabolism [6] was “Metabolite_Detected”, the Activity (Mus musculus [7]) was “Active” and the concentration at 4 h [8] was 2000 ng/g. The Activity (D54 cell line [9]) was 87.3%, the inhibition (Spleen [10]) was “Active” and the IC50 (A-375 [11]) was 8.5 µM. For the same molecule, the Activity (A-375 [12]) was 70.8%, the inhibition (Spleen [13]) was “Active” and the IC50 (D54 cell line [14]) was 9.9 µM. The Activity (D54 cell line [15]) was 65.3%, the inhibition (Spleen [16]) was “Active” and the Drug metabolism [17] was “Metabolite_Detected”. It also gave an Activity (Mus musculus [18]) of 53%, a concentration at 4 h [19] of 2000 ng/g and a concentration at 4 h [20] of 2000 ng/g.
In the case of `O=C(NOCCOCCOCCOCCNc1nc(N2CCOCC2)nc(-n2c(C(F)F)nc3ccccc32)n1)c1ccc(F)c(F)c1Nc1ccc(I)cc1F`, the Drug metabolism [1] is reported as “Metabolite_Detected”, the Activity (A-375 [2]) is reported as 85.5% and the Activity (SET2 [3]) is reported as 76.8%. The inhibition (Spleen [4]) was “Active”, the IC50 (SET-2) was 10.7 µM and the Activity (SET2 [5]) was 28.9%. For the same molecule, the Drug metabolism [6] was “Metabolite_Detected”, the Activity (Mus musculus [7]) was “Active” and the concentration at 4 h [8] was 2000 ng/g. For the same molecule, the Activity (D54 cell line [9]) was 66.4%, the inhibition (Spleen [10]) was “Active” and the IC50 (A-375 [11]) was 10.7 µM. The Activity (A-375 [12]) was 23.7%, the IC50 [21] was 0.13 µM and the inhibition (Spleen [13]) was “Active”. The IC50 [22] was 1.54 µM, the IC50 (D54 cell line [14]) was 17.3 µM and the IC50 [23] was 0.124 µM. The IC50 [24] was 2.74 µM, the IC50 [25] was 0.236 µM and the Activity (D54 cell line [15]) was 22.5%. The inhibition (Spleen [16]) was “Active”, the Drug metabolism [17] was “Metabolite_Detected” and the Activity (Mus musculus [18]) was 35%. It also gave a concentration at 4 h [19] of 2000 ng/g and a concentration at 4 h [20] of 2000 ng/g.
